High-throughput results (PubChem)
ARFGAP1 inh = inhibitors of rat ARFGAP1 GAP activity, primary screen, biochemical, fluorescence polarization, GDP tracer; ADP-ribosylation factor GTPase-activating protein 1 (Rattus norvegicus), Q62848; Arfgap1-stimulated ARF1 GTP hydrolysis, GDP FP detection; inhibition, % at 16.5 µM; hit rate 0.26% among 360,000;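 active = inhibition above a per-plate limit, mean inhibition of low control wells plus 3 SD, cut at about 25% in these data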
Target sequence (Q62848 1-136 limits assumed): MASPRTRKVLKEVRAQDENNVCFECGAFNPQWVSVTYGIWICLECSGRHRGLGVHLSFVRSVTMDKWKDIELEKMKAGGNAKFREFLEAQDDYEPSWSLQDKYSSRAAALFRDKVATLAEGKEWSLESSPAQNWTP
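System: truncated rat Arfgap1 GAP domain / Medium: HEPES-based buffer, pH 7.5 / Also added: N-terminally truncated human ARF1-GTP substrate / Incubation: enzyme reaction 120 min at 25 °C after 20 min preincubation / Measured by: FP of antibody-bound GDP Alexa 633 tracer, ex 620/em 688 nm / Replicates: singlicate, each compound tested once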
ASAP1 inh = inhibitors of human ASAP1 ArfGAP activity, primary screen, biochemical, fluorescence polarization | inhibition, % at 16.5 µM | hit rate 0.19% among 360,000 | ASAP1-stimulated ARF1 GTP hydrolysis, GDP FP detection | AID 624377, 2012 | Arf-GAP with SH3 domain, ANK repeat and PH domain-containing protein 1 (Homo sapiens), …; in the data active = inhibition above about 25%
Target sequence (Q9ULH1 325-724 limits assumed): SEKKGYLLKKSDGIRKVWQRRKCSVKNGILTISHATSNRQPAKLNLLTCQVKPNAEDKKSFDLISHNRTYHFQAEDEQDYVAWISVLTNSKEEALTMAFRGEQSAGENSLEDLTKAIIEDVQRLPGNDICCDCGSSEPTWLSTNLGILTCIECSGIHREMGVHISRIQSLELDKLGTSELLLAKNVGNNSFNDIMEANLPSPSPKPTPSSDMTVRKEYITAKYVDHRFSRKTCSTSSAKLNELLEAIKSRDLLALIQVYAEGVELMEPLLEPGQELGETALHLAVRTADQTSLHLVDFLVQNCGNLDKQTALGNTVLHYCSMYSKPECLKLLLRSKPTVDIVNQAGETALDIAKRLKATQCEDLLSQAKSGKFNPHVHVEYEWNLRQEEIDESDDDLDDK
pPAFAH inh = pPAFAH enzyme inhibitors, primary screen, biochemical, fluorescence polarization, human; hit rate 1.5% among 330,000; inhibition, % at 3.39 µM; AID 463082, 2010; recombinant pPAFAH, FP-rhodamine probe fluorescence polarization; Platelet-activating factor acetylhydrolase (Homo sapiens), Q13093;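 active = inhibition above the mean inhibition across the screen plus 3 SD, cut at about 25% in these data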;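 note: inhibitors block binding of the rhodamine activity-based probe so polarization drops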
PAFAH1B3 FP inh = PAFAH1B3 enzyme inhibitors, primary screen, biochemical, fluorescence polarization, human. Platelet-activating factor acetylhydrolase IB subunit alpha1 (Homo sapiens), Q15102. recombinant PAFAH1B3, FP-rhodamine probe. inhibition, % at 3.39 µM. hit rate 0.28% among 340,000. AID 492972, 2010;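 active = inhibition above the screen-wide average of all tested compounds plus 3 SD, cut at about 25% in these data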
PAFAH2 FP inh = PAFAH2 enzyme inhibitors, primary screen, biochemical, fluorescence polarization, human | inhibition, % at 3.39 µM | hit rate 0.99% among 340,000 | recombinant PAFAH2, FP-rhodamine activity probe | Platelet-activating factor acetylhydrolase 2, cytoplasmic (Homo sapiens), Q99487;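 active = inhibition above the mean over all tested compounds plus 3 SD, cut at about 30% in these data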;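 note: inhibitors block probe labeling of enzyme so polarization drops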
PAFAH1B2 FP inh = PAFAH1B2 enzyme inhibitors, primary screen, biochemical, fluorescence polarization, human | Platelet-activating factor acetylhydrolase IB subunit alpha2 (Homo sapiens), P68402 | recombinant PAFAH1B2, FP-rhodamine activity probe | inhibition, % at 3.39 µM | hit rate 1.2% among 340,000;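 active = inhibition above the mean of all tested compounds plus 3 SD, cut at about 24% in these data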
Target sequence (P68402 whole entry, looked up): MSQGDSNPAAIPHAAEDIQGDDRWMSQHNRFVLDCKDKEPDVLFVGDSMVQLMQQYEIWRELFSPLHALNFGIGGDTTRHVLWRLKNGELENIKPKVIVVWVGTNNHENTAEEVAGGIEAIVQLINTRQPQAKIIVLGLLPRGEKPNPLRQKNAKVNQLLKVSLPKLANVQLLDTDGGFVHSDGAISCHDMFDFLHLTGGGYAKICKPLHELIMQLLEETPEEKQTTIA
Of the large screens only hits and unclear results are named; the others gave an inactive call. The list is not random: actives were taken first. Their share in the collection is about 2.7%.

S=c1[nH]nc(CSCCOc2ccc(Cl)cc2Cl)o1	PAFAH1B2 FP inh 34
Cc1cc(C)n(C(=O)c2ccc(NC(=O)C3CC3)cc2)n1	none
c1ccc(-c2csc3ncnc(NCC4COc5ccccc5O4)c23)cc1 (stereo not drawn)	pPAFAH inh 34
CC1CC(C)CN(S(=O)(=O)c2ccc3c(c2)CC(=O)N3)C1 (stereo not drawn)	PAFAH1B2 FP inh 28
O=C(C=Cc1ccccc1Cl)c1ccccc1	none (no result: pPAFAH inh)
O=C(Nc1ccc(-c2csnn2)cc1)C1CC1	none
CCc1ccc(S(=O)(=O)Nc2cc3c(cc2N2CCOCC2)n(C)c(=O)c(=O)n3C)cc1	PAFAH1B2 FP inh 26
CC(C)C1Nc2ccc(S(N)(=O)=O)cc2C2C=CCC21 (stereo not drawn)	PAFAH1B2 FP inh 32
O=C(CCc1ccccc1)NNC(=S)NCc1ccc(Cl)cc1	pPAFAH inh 28, PAFAH1B2 FP inh 25
O=[N+]([O-])c1ccc2c(c1)C(N1CCOCC1)/C(=C/COc1ccc(Cl)cc1Cl)O2 (stereo not drawn)	PAFAH1B2 FP inh 24
CN(C)S(=O)(=O)c1cc(NC(=O)COC(=O)C2COc3ccccc3O2)ccc1Cl (stereo not drawn)	none
O=C(O)CCn1cc(C2CC(c3ccccc3)=NN2c2ccccc2)c(-c2ccccc2)n1 (stereo not drawn)	pPAFAH inh 27
COc1cc(C(=O)O[C@H]2CC(C)=CC[C@@]3(C)CC[C@@](O)(C(C)C)[C@H]23)ccc1O	PAFAH1B2 FP inh 34
Cc1cc(C(=O)OCC(=O)Nc2cc(S(=O)(=O)N(C)C)ccc2C)c(C)o1	none (no result: PAFAH1B3 FP inh, PAFAH2 FP inh, PAFAH1B2 FP inh)
COC(=O)[C@]12C[C@H](CC(=O)NCc3cccc4ccccc34)C(=O)N(Cc3ccccc3)C1=C[C@H](C(C)(C)C)O[C@@H]2C	none (no result: pPAFAH inh, PAFAH1B3 FP inh, PAFAH2 FP inh, PAFAH1B2 FP inh)
COc1ccccc1N(CC(=O)NCCSCc1ccc(C)cc1)S(=O)(=O)c1ccccc1	PAFAH1B2 FP inh 27
COc1ccc(CNC(=O)C23CC4CC(CC(Br)(C4)C2)C3)cc1	PAFAH1B2 FP inh 26
CCCCN1C(=O)C(=O)c2cc(Cl)ccc21	none
Oc1ccccc1CNc1cccc2cccnc12	pPAFAH inh 34
Cc1c(Cc2ccccc2)c(=O)oc2c(C)c(OCC(=O)N[C@@H](Cc3ccccc3)C(=O)O)ccc12	pPAFAH inh 33
Cc1[nH]nc2c1C(c1ccc(Cl)cc1)C(C#N)=C(N)O2 (stereo not drawn)	PAFAH1B2 FP inh 28
NS(=O)(=O)c1ccc2c(c1)C1C=CCC1C(C1CC=CCC1)N2 (stereo not drawn)	pPAFAH inh 28
Cc1nc(-c2cccc(S(=O)(=O)N3CCOCC3)c2)cs1	none
Cc1ccc(NC(=O)Cc2nc(COC(=O)c3c(F)cccc3Cl)cs2)cc1	none
O=C(Cn1cnc([N+](=O)[O-])n1)c1ccccc1	none (no result: pPAFAH inh)
Cc1ccc(NC(=O)CCCCCN2C(=O)[C@@H]3Cc4ccccc4CN3C2=O)cc1	PAFAH1B2 FP inh 28
N#CC1=C(SCc2ccccc2)NC(=O)CC1c1ccc(O)cc1 (stereo not drawn)	pPAFAH inh 26
C[C@H](CO)N1C[C@H](C)[C@@H](CN(C)Cc2ccncc2)Oc2ccc(NC(=O)CCCCCC(=O)Nc3ccccc3N)cc2C1=O	none
CC(C)CC(O)(c1ccccc1)C(CN1CCOCC1)c1ccccc1 (stereo not drawn)	none
Cc1nc2cc(N3CCCCC3)c(NC(=O)c3ccncc3)cc2c(=O)n1Cc1ccc(Cl)cc1	none (no result: ARFGAP1 inh, ASAP1 inh, PAFAH1B3 FP inh, PAFAH2 FP inh, PAFAH1B2 FP inh)
COc1ccc(OC)c(CCNC(=O)c2ccc3c(=O)[nH]c4c(C(=O)NC(C)C)sc(=S)n4c3c2)c1	PAFAH2 FP inh 60, PAFAH1B2 FP inh 24
O=c1[nH][nH]c2c(N=Cc3ccccc3O)ccc(F)c12	PAFAH1B3 FP inh 61, PAFAH2 FP inh 62, PAFAH1B2 FP inh 40 (no result: ARFGAP1 inh, ASAP1 inh, pPAFAH inh)
O=C(Nc1ccc(S(=O)(=O)Nc2cnc3ccccc3n2)cc1)c1ccc(Cl)cc1Cl	none (no result: PAFAH1B3 FP inh, PAFAH2 FP inh, PAFAH1B2 FP inh)
COc1ccc(-c2csc(NC(=O)C3CC(=O)N(c4ccc5c(c4)OCCO5)C3)n2)cc1 (stereo not drawn)	pPAFAH inh 25
CCc1cc2c(nc1CC)CCCN2S(=O)(=O)c1ccc(C(F)(F)F)cc1	none (no result: pPAFAH inh, PAFAH1B3 FP inh, PAFAH2 FP inh, PAFAH1B2 FP inh)
CCc1cc(=O)oc2c3c(cc(OCC(=O)NCCCC(=O)O)c12)OC(C)(C)CC3	pPAFAH inh 32, PAFAH2 FP inh 39
CCCn1nnc(NC(=S)NC(=O)/C=C/c2ccco2)n1	pPAFAH inh 26
CC(C)(CO)NC(=O)C12CC3CC(CC(Br)(C3)C1)C2	PAFAH1B2 FP inh 26
CC(C)C(=O)Nc1ccccc1Cc1ccccc1	none
Oc1ccc(Cc2ccc(Cl)cc2)c(O)c1	PAFAH1B2 FP inh 72
C=CCOc1ccc(C2OC34CCCCC3C(C#N)(C#N)C2(C#N)C(=N)O4)cc1 (stereo not drawn)	PAFAH1B3 FP inh 51, PAFAH2 FP inh 56, PAFAH1B2 FP inh 42 (no result: ARFGAP1 inh, ASAP1 inh)
COc1ccccc1CNC(=O)COc1cc2c(c3oc(=O)cc(C)c13)CCC(C)(C)O2	PAFAH1B2 FP inh 27
Cc1ccn2c(=O)nc(SCC(=O)c3ccc(Cl)cc3)nc2c1	pPAFAH inh 25
COC(=O)[C@]12C[C@H](CC(=O)NCCCCc3ccccc3)C(=O)N(CCC3=CCCCC3)C1=C[C@H](COCc1ccccc1)O[C@@H]2C	none (no result: pPAFAH inh, PAFAH1B3 FP inh, PAFAH2 FP inh, PAFAH1B2 FP inh)
O=C(COC(=O)c1cccs1)Nc1ccc(S(=O)(=O)N2CCOCC2)cc1	none
CCOC(=O)c1sc(NC(=O)Nc2ccc(Cl)cc2)cc1C	pPAFAH inh 26
CNC(=O)c1ccc(NC(=O)c2ccccc2OCc2c(C)noc2C)cc1	none (no result: pPAFAH inh, PAFAH1B3 FP inh, PAFAH2 FP inh, PAFAH1B2 FP inh)
C=Cc1ccc(Cn2c(C)c(C(=O)NCc3ccc4c(c3)OCCO4)sc2=O)cc1	none (no result: pPAFAH inh, PAFAH1B3 FP inh, PAFAH2 FP inh, PAFAH1B2 FP inh)
O=C(NC1CCCCC1)c1sc(=S)n2c1[nH]c(=O)c1ccccc12	pPAFAH inh 32, PAFAH1B3 FP inh 32, PAFAH2 FP inh 56, PAFAH1B2 FP inh 42
COc1ccccc1CC(=O)O/N=C(\N)Cc1cccc2ccccc12	PAFAH2 FP inh 34
CC1=C(C(=O)OCc2ccccc2)C(c2ccc(C(C)(C)C)cc2)NC(=O)N1CCCCCC(=O)O (stereo not drawn)	pPAFAH inh 25
Cc1ccc(OCC(=O)Nc2ccc(N3CCCC3)cc2)cc1C	pPAFAH inh 30
Cc1noc(C)c1NC(=O)Nc1cccc2c1O[C@H](CN(C)S(=O)(=O)c1cn(C)cn1)[C@@H](C)CN([C@H](C)CO)C2=O	none
Cc1ccc(C(=O)CCC(=O)OCC(=O)Nc2cc(S(=O)(=O)N(C)C)ccc2C)cc1	none (no result: pPAFAH inh, PAFAH1B3 FP inh, PAFAH2 FP inh, PAFAH1B2 FP inh)
COC(=O)c1cc2c(c3c4cc(C)ccc4n(S(=O)(=O)c4ccc(C)cc4)c13)C(=O)N(Cc1ccccc1OC)C2	none (no result: pPAFAH inh, PAFAH1B3 FP inh, PAFAH2 FP inh, PAFAH1B2 FP inh)
